Results reported in the RNAGym collection of RNA variant scans (doi:10.1126/science.aae0568).
This sample holds only a part of the variants without activity.

B1: tRNA (parent)
chain: GUUCCGUUGGCGUAAUGGUAACGCGUCUCCCUCCUAAGGAGAAGACUGCGGGUUCGAGUCCCGUACGGAACG

Variants of: B1
Assay: yeast fitness relative to wild type (ratio to wild type); higher = fitter; tRNA-Arg(CCU), competitive growth, 37 C, YPD
Method in brief: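 Gene amplicons from the start population and from each of six end populations were read by 100-nucleotide paired-end sequencing. Those end populations came from pooled Saccharomyces cerevisiae strains carrying tRNA-Arg(CCU) gene variants at the native locus, competed in YPD at 37°C for 24 hours. Fitness relative to wild type was worked out from changes in genotype frequencies. Genotypes needed ≥ 100 starting reads, and estimates < 0.5 were set to 0.5.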

G10A C31A C61U and G10A C11A C29A A45C A69U cannot be ordered by yeast fitness: no more than 0.5 for the first, no more than 0.5 for the second.

Going from G9C G50C U53G G67C to G10C A21C C30U G41C A70U, the yeast fitness falls from 0.68 to no more than 0.5.

G9C A40U G41A and G10A A15U A36U cannot be ordered by yeast fitness: no more than 0.5 for the first, no more than 0.5 for the second.

Going from G9C C61A to G9C U54C U59C A69G, the yeast fitness falls from 0.531 to no more than 0.5.

G9C C24G C27U U47G U53A and G9C A42C C49G U53A cannot be ordered by yeast fitness: no more than 0.5 for the first, no more than 0.5 for the second.

G9C U13C C27A U54A C60U and G10C C24A C61U cannot be ordered by yeast fitness: no more than 0.5 for the first, no more than 0.5 for the second.

G10C A37C A42U and G10A A21C C24A G63A A65C cannot be ordered by yeast fitness: no more than 0.5 for the first, no more than 0.5 for the second.

Compared with G10A G18A C46A A65U, G10A U54G C61U is higher in yeast fitness: no more than 0.5 for the first, 0.55 for the second.

Compared with G9C U53C, G9C C29U A70C is lower in yeast fitness: 0.59 for the first, no more than 0.5 for the second.

First: G10A C29G C33U G50A
Second: G10C C24A G44C
The yeast fitness of the first is higher: 0.535 for the first, no more than 0.5 for the second.

Going from G10C C22U to G10C C22A, the yeast fitness falls from 0.803 to 0.705.

Going from G10A C27U C33U A43U U54C G68C to G10C G23C A45U U59G, the yeast fitness rises from no more than 0.5 to 0.528.

Going from G10A A14U C30U C34A to G10A U64C, the yeast fitness rises from no more than 0.5 to 0.793.

First: G10A A15G C27U A42C G50C
Second: G10C G25C U26C
The yeast fitness of the first is lower: no more than 0.5 for the first, 0.526 for the second.

G10C C24U G68U and G10A A21C A40G U59C cannot be ordered by yeast fitness: no more than 0.5 for the first, no more than 0.5 for the second.

First: G10A C30A C31G
Second: G9C C27U A36G A42U
The yeast fitness of the first is lower: no more than 0.5 for the first, 0.76 for the second.

Compared with G9C A43G, G10A G17C C30G C33G C61A is lower in yeast fitness: 0.706 for the first, 0.556 for the second.

G10C C33G C62A G67C and G10C C22A C24G G50C A65C cannot be ordered by yeast fitness: no more than 0.5 for the first, no more than 0.5 for the second.

G10A C34U and G10A G12A U53A cannot be ordered by yeast fitness: no more than 0.5 for the first, no more than 0.5 for the second.

First: G10C C22A C60G C61U G63A
Second: G9C G23A
The yeast fitness of the first is lower: no more than 0.5 for the first, 0.544 for the second.

G10A A42C A43C C66A and G10C C11U C24U C33G A36U cannot be ordered by yeast fitness: no more than 0.5 for the first, no more than 0.5 for the second.

First: G10C A14U G38C
Second: G9U A70C
The yeast fitness of the first is lower: 0.736 for the first, 1.13 for the second.

Compared with G9C G44C, G9C U53A C66U is lower in yeast fitness: 0.65 for the first, no more than 0.5 for the second.

G9C C30G A37U U47A and G9C G12A U35G cannot be ordered by yeast fitness: no more than 0.5 for the first, no more than 0.5 for the second.

G10C C27U C30U U53A A69C and G9C C11U G18C C31A A57G cannot be ordered by yeast fitness: no more than 0.5 for the first, no more than 0.5 for the second.

First: G10C C49G U53G
Second: G9C G10C U47A G68C
The yeast fitness of the first is higher: 0.551 for the first, no more than 0.5 for the second.

Going from G10A C29A A42U U64C to G10C G12A U54A G68A, the yeast fitness falls from 0.529 to no more than 0.5.

G10C C46U C62U and G9C U13A G25A A40C A57C C61G G67A cannot be ordered by yeast fitness: no more than 0.5 for the first, no more than 0.5 for the second.

First: G10C A21C C29A C30G A40C
Second: G10A U28A
The yeast fitness of the first is lower: no more than 0.5 for the first, 0.633 for the second.

First: G9C C29U C49A C61U
Second: G9C C27U G58C
The yeast fitness of the first is lower: no more than 0.5 for the first, 0.639 for the second.

First: G10C A42C
Second: G10A C24A A43C C61U
The yeast fitness of the first is higher: 0.71 for the first, no more than 0.5 for the second.

First: G10A U13A C24A
Second: G10C A15G
The yeast fitness of the first is lower: 0.582 for the first, 0.786 for the second.

First: G10A A21U C31G
Second: G10C C22G C33A
The yeast fitness of the first is lower: no more than 0.5 for the first, 0.581 for the second.

G10A A43U C60U and G9C C24A C34A C46G cannot be ordered by yeast fitness: no more than 0.5 for the first, no more than 0.5 for the second.

Compared with G9C U28A A40C U59C, G10A C60G C61G is higher in yeast fitness: no more than 0.5 for the first, 0.528 for the second.

G10C C34A U53A U54G and G9C U47G C49A A69U cannot be ordered by yeast fitness: no more than 0.5 for the first, no more than 0.5 for the second.

Going from G10A U19C G41C to G9U C24G C55U, the yeast fitness rises from 0.532 to 0.668.

Going from G9C C11A U47G A69C to G10C G12A A36G C46A U47A, the yeast fitness falls from 0.601 to no more than 0.5.

G9U C31U A36C U53C and G9C C27U U47C C55U C62G A69U cannot be ordered by yeast fitness: no more than 0.5 for the first, no more than 0.5 for the second.

Compared with G10A U32A G48A, G10C A20U is higher in yeast fitness: no more than 0.5 for the first, 0.799 for the second.

Compared with G9C G25C C66U A70C, G9C C24A A45G C46G is higher in yeast fitness: 0.55 for the first, 0.597 for the second.

For G10A A21C C24A C66A, the yeast fitness was no more than 0.5.
